# The source made the active and inactive calls. The calls are words filed in the database; no cut-off is given here. Peptide text beside a SMILES is read from it.
# Key:
# [1] = target: T1, Guanine nucleotide-binding protein G(q) subunit alpha (Homo sapiens) (UniProt P50148); experiment: Binding affinity to Galphaq (unknown origin) expressed in baculovirus-infected insect Hi5 cells assessed as inhibition of BODIPY FL GTPgammaS binding by measuring fluorescence reduction at 30 to 300 uM preincubated for 30 mins followed by BODIPY FL GTPgammaS addition measured for 60 mins by real time nucleotide exchange assay relative to vehicle-treated control; conditions: BTI-TN-5B1-4
# T1 sequence (whole entry): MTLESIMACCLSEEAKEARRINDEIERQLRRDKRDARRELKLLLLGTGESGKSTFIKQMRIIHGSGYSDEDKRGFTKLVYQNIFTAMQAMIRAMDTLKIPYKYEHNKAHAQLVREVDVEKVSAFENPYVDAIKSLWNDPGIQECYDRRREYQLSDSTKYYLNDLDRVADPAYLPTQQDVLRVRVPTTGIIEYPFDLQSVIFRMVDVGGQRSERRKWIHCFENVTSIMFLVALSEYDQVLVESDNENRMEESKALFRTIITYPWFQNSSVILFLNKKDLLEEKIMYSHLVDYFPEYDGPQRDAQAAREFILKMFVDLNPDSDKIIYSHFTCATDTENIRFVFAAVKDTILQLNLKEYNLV
# Summary of the method: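 Gαq was partially purified from baculovirus-infected Hi5 insect cells (5 × MOI, 48 h). 600 nM protein was preincubated 30 min with compound (DMSO ≤1% v/v final) in 10 mM HEPES, 100 mM NaCl, 5 mM MgCl2, 0.1 mM EDTA, pH 7.4. Exchange was started with 250 nM BODIPY FL GTPγS. Endpoint at 60 min vs vehicle; triplicates, three experiments.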
# HEK293 = experiment: Cytotoxicity against HEK293 GloSensor cells transfected with Galphai1 coupled with alpha-2 adrenoceptor assessed as effect on cell viability at 10 uM; format: cell-based; conditions: human, hek293, 10 µM
# [2] = target: Guanine nucleotide-binding protein G(i) subunit alpha-1 (Homo sapiens) (UniProt P63096); experiment: Binding affinity to human Galphai1 expressed in Escherichia coli BL21 assessed as inhibition of [35S]GTPgammaS binding preincubated for 20 mins followed by [35S]GTPgammaS addition measured for 30 mins by liquid scintillation counting analysis; format: functional
# Sequence of Guanine nucleotide-binding protein G(i) subunit alpha-1 (Homo sapiens) (P63096 whole entry): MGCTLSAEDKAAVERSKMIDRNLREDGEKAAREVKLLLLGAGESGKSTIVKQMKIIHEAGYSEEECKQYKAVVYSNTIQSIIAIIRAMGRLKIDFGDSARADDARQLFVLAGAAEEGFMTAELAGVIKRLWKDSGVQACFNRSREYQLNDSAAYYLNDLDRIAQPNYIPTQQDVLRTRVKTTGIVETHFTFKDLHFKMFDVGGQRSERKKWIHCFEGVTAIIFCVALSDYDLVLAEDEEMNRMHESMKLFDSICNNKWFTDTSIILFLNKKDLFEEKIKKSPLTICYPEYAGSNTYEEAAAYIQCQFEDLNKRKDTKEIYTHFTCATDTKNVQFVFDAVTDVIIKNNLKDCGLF
# Summary of the method: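 Human Gαi1 was expressed from pPAL7 (Profinity eXact construct) in E. coli BL21 and affinity purified. 100 nM Gαi1 was preincubated 20 min at 24 °C with peptide, then 0.5 μM [35S]GTPγS was added for 30 min at 24 °C, in duplicate. Filtration on nitrocellulose was followed by washes in cold Tris/MgCl2/EDTA buffer pH 7.4 and scintillation counting. Nonspecific binding was taken with 100 μM GTPγS; results are percent of specific binding without peptide.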
Structure (SMILES),inhibition [1] [%],Activity (HEK293),inhibition [2]
O=[N+]([O-])[C-](/C=N/C1CCCCC1)/C=N/C1CCCCC1,32,Non-toxic,
Cc1cccc(N[C@@]2(C(F)(F)F)NC(c3ccccc3)=NC2=O)n1,25,,
CC1=CC(C)(C)NC(Nc2nc(-c3ccccc3)c3ccccc3n2)=N1,< 10,Toxic,
C/C(=N\c1ccc(O)cc1)c1sc2ccccc2c1O,< 10,,
CCc1ccc2c(C)nc(NC3=NC(C)(C)CC(C)=N3)nc2c1,50,Non-toxic,
Cc1nc(NC(=O)NCCC2=CSC3=NCCCN23)nn1C,27,,
CC(=O)C1=C(C)NC(C(C#N)C#N)=C(C#N)[C@H]1c1ccccc1,40,,
SC1=C2CCCCC2=[N+](C[C@@H]2CCCO2)[C@@H](c2ccccc2)N1,< 10,,
CCC[C@H]1C[C@](C)(C(=O)CNc2ccccn2)OC1=O,< 10,,
C1=C(/N=C/c2ccccc2)[N+](Cc2ccccc2)=CCO1,< 10,,
CC(=O)/C(=C(\C)O)[C@@H]1c2ccccc2O[C@H](C(F)(F)F)[C@@H]1[N+](=O)[O-],35,,
CSCC[C@H](NC(=O)[C@H](CCCNC(=N)N)NC(=O)[C@H](CCCCN)NC(=O)[C@H](CO)NC(=O)[C@H](CCC(N)=O)NC(=O)[C@H](CO)NC(=O)[C@H](CCCCN)NC(=O)[C@H](C)NC(=O)[C@H](CC(C)C)NC(=O)[C@H](CC(C)C)NC(=O)[C@H](CC(=O)O)NC(=O)[C@H](Cc1ccccc1)NC(=O)[C@H](Cc1ccccc1)NC(=O)[C@H](CC(=O)O)NC(=O)[C@H](CCC(=O)O)NC(=O)[C@H](CCC(=O)O)NC(=O)CNC(=O)[C@H](CCSC)NC(=O)[C@@H](N)[C@@H](C)O)C(=O)N[C@@H](CC(=O)O)C(=O)N[C@@H](CC(=O)O)C(=O)N[C@@H](CCC(N)=O)C(=O)N[C@@H](CCCNC(=N)N)C(=O)N[C@H](C(=O)N[C@@H](CC(=O)O)C(=O)N[C@@H](CC(C)C)C(=O)N[C@@H](C)C(=O)N[C@@H](CCCCN)C(N)=O)C(C)C (H-TMGEEDFFDLLAKSQSKRMDDQRVDLAK-NH2),,,Active
